According to ChEMBL document CHEMBL5724801, “EUbOPEN Chemogenomics Library - Multiplex” (2024):
“And” between values parts separate entries of the source, which are not always exact repeats. Equal entries are not always repeated.

System: U2OS
Assay: Multiplex assay against U2OS
Assay type: toxicity, cell-based
Settings: human
Method in brief: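 Tubulin, mitochondrial-mass and membrane-permeability phenotypes are per cents of healthy-nucleus cells. Cells were gated by CellPathfinder machine learning into Hoechst high-intensity objects or normal cells, normal cells into healthy, pyknosed or fragmented nuclei, and pyknosed cells into mitotic or apoptotic. Before that, live cells stained at seeding with Hoechst33342, BioTracker Green Microtubule Cytoskeleton Dye, MitoTracker Red and Annexin V Alexa Fluor 680 were imaged on a CQ1 microscope at 37°C and 5% CO2 after compound addition.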

[1] = 12 h, 1 µM, compound concentration 1 uM
[2] = 12 h, 10 µM, compound concentration 10 uM
[3] = 24 h, 1 µM, compound concentration 1 uM
[4] = 24 h, 10 µM, compound concentration 10 uM
[5] = 48 h, 1 µM, compound concentration 1 uM
[6] = 48 h, 10 µM, compound concentration 10 uM

## CN(C)CCOc1ccc(/C(=C(/CCCO)c2ccccc2)c2ccc(O)cc2)cc1
[1]
  Population Apoptotic (%): 43.75% and 21.88%
  Population Fragmented Nuclei (%): 1.53% and 1.8%
  Population Healthy Nuclei (%): 90.31% and 79.04%
  Population Hoechst High Intensity Objects (%): 0%
  Population Membrane Permeable-Phenotype (%): 2.26% and 4.55%
  Population Mitotic Cells (%): 56.25% and 78.12%
  Population Normal (%): 100%
  Population Pyknosed Nuclei (%): 8.16% and 19.16%
  Population Tubulin-Different-Phenotype (%): 2.54% and 2.27%
  Total Cell Count: 392 and 167
[2]
  Population Apoptotic (%): 30.43% and 23.08%
  Population Fragmented Nuclei (%): 2.02% and 2.16%
  Population Healthy Nuclei (%): 71.39% and 69.78%
  Population Hoechst High Intensity Objects (%): 0%
  Population Membrane Permeable-Phenotype (%): 13.77% and 36.08%
  Population Mitotic Cells (%): 69.57% and 76.92%
  Population Normal (%): 100%
  Population Pyknosed Nuclei (%): 26.59% and 28.06%
  Population Tubulin-Different-Phenotype (%): 60.73% and 38.14%
  Total Cell Count: 346 and 139
[3]
  Population Apoptotic (%): 35.85% and 30.56%
  Population Fragmented Nuclei (%): 0.75% and 3.24%
  Population Healthy Nuclei (%): 89.35% and 80.09%
  Population Hoechst High Intensity Objects (%): 0%
  Population Membrane Permeable-Phenotype (%): 0.63% and 4.05%
  Population Mitotic Cells (%): 64.15% and 69.44%
  Population Normal (%): 100%
  Population Pyknosed Nuclei (%): 9.91% and 16.67%
  Population Tubulin-Different-Phenotype (%): 1.67% and 1.16%
  Total Cell Count: 535 and 216
[4]
  Population Apoptotic (%): 44.63% and 34.25%
  Population Fragmented Nuclei (%): 2.92% and 1.89%
  Population Healthy Nuclei (%): 67.64% and 52.2%
  Population Hoechst High Intensity Objects (%): 0%
  Population Membrane Permeable-Phenotype (%): 12.23% and 26.51%
  Population Mitotic Cells (%): 55.37% and 65.75%
  Population Normal (%): 100%
  Population Pyknosed Nuclei (%): 29.44% and 45.91%
  Population Tubulin-Different-Phenotype (%): 51.08% and 46.99%
  Total Cell Count: 411 and 159
[5]
  Population Apoptotic (%): 42.71% and 56.25%
  Population Fragmented Nuclei (%): 2% and 2.61%
  Population Healthy Nuclei (%): 87.88% and 81.7%
  Population Hoechst High Intensity Objects (%): 0.11% and 0%
  Population Membrane Permeable-Phenotype (%): 1.2% and 2%
  Population Mitotic Cells (%): 57.29% and 43.75%
  Population Normal (%): 99.89% and 100%
  Population Pyknosed Nuclei (%): 10.12% and 15.69%
  Population Tubulin-Different-Phenotype (%): 2.28% and 1.6%
[6]
  Population Apoptotic (%): 54.89% and 66.67%
  Population Fragmented Nuclei (%): 4.64% and 2.86%
  Population Healthy Nuclei (%): 74.08% and 49.14%
  Population Hoechst High Intensity Objects (%): 0%
  Population Mitotic Cells (%): 45.11% and 33.33%
  Population Normal (%): 100%
  Population Pyknosed Nuclei (%): 21.28% and 48%
  Population Tubulin-Different-Phenotype (%): 26.13% and 55.81%

## COc1ccc(-n2c(C)c([N+](=O)[O-])c3ccc(O)cc32)cc1
[1]
  Population Apoptotic (%): 45.24% and 38.46%
  Population Fragmented Nuclei (%): 0.72% and 4.55%
  Population Healthy Nuclei (%): 89.23% and 88.07%
  Population Hoechst High Intensity Objects (%): 0%
  Population Membrane Permeable-Phenotype (%): 2.14% and 5.16%
  Population Mitochondria Different-Phenotype (%): 0.27% and 4.52%
  Population Mitotic Cells (%): 54.76% and 61.54%
  Population Normal (%): 100%
  Population Pyknosed Nuclei (%): 10.05% and 7.39%
  Population Tubulin-Different-Phenotype (%): 0.8% and 1.29%
  Total Cell Count: 418 and 176
[2]
  Population Apoptotic (%): 24.32% and 50%
  Population Fragmented Nuclei (%): 1.07% and 1.43%
  Population Healthy Nuclei (%): 90.99% and 84.29%
  Population Hoechst High Intensity Objects (%): 0%
  Population Membrane Permeable-Phenotype (%): 1.42% and 6.78%
  Population Mitochondria Different-Phenotype (%): 0.47% and 5.08%
  Population Mitotic Cells (%): 75.68% and 50%
  Population Normal (%): 100%
  Population Pyknosed Nuclei (%): 7.94% and 14.29%
  Population Tubulin-Different-Phenotype (%): 4.01% and 0%
[3]
  Population Apoptotic (%): 52.94% and 48%
  Population Fragmented Nuclei (%): 1.65% and 2.64%
  Population Healthy Nuclei (%): 89.03% and 86.34%
  Population Hoechst High Intensity Objects (%): 0%
  Population Membrane Permeable-Phenotype (%): 0.62% and 4.08%
  Population Mitochondria Different-Phenotype (%): 0.21% and 4.08%
  Population Mitotic Cells (%): 47.06% and 52%
  Population Normal (%): 100%
  Population Pyknosed Nuclei (%): 9.32% and 11.01%
  Population Tubulin-Different-Phenotype (%): 1.03% and 1.53%
  Total Cell Count: 547 and 227
[4]
  Population Apoptotic (%): 38.64% and 52.38%
  Population Fragmented Nuclei (%): 2.67% and 2.78%
  Population Healthy Nuclei (%): 90% and 85.56%
  Population Hoechst High Intensity Objects (%): 0%
  Population Membrane Permeable-Phenotype (%): 1.67% and 3.9%
  Population Mitochondria Different-Phenotype (%): 0.37% and 3.25%
  Population Mitotic Cells (%): 61.36% and 47.62%
  Population Normal (%): 100%
  Population Pyknosed Nuclei (%): 7.33% and 11.67%
  Population Tubulin-Different-Phenotype (%): 1.67% and 0%
[5]
  Population Apoptotic (%): 36.36% and 48.48%
  Population Fragmented Nuclei (%): 2.25% and 2.47%
  Population Healthy Nuclei (%): 88.75% and 88.46%
  Population Hoechst High Intensity Objects (%): 0%
  Population Membrane Permeable-Phenotype (%): 0.69% and 2.48%
  Population Mitochondria Different-Phenotype (%): 0% and 3.42%
  Population Mitotic Cells (%): 63.64% and 51.52%
  Population Normal (%): 100%
  Population Pyknosed Nuclei (%): 9% and 9.07%
  Population Tubulin-Different-Phenotype (%): 0.58% and 1.24%
  Total Cell Count: 978 and 364
[6]
  Population Apoptotic (%): 56.82% and 55.26%
  Population Fragmented Nuclei (%): 3.3% and 3.1%
  Population Healthy Nuclei (%): 87.91% and 83.79%
  Population Hoechst High Intensity Objects (%): 0%
  Population Membrane Permeable-Phenotype (%): 0.91% and 4.12%
  Population Mitochondria Different-Phenotype (%): 0.11% and 3.7%
  Population Mitotic Cells (%): 43.18% and 44.74%
  Population Normal (%): 100%
  Population Pyknosed Nuclei (%): 8.79% and 13.1%
  Population Tubulin-Different-Phenotype (%): 1.7% and 2.88%

## CN(C)Cc1cccc(NC(=C2C(=O)Nc3cc(C(N)=O)ccc32)c2ccccc2)c1
[1]
  Population Apoptotic (%): 37.78% and 38.1%
  Population Fragmented Nuclei (%): 1.29% and 3.85%
  Population Healthy Nuclei (%): 87.11% and 82.69%
  Population Hoechst High Intensity Objects (%): 0%
  Population Membrane Permeable-Phenotype (%): 1.78% and 2.33%
  Population Mitochondria Different-Phenotype (%): 0.59% and 5.43%
  Population Mitotic Cells (%): 62.22% and 61.9%
  Population Normal (%): 100%
  Population Pyknosed Nuclei (%): 11.6% and 13.46%
  Population Tubulin-Different-Phenotype (%): 1.18% and 0%
  Total Cell Count: 388 and 156
[2]
  Population Apoptotic (%): 35.71% and 43.75%
  Population Healthy Nuclei (%): 86.17% and 71.36%
  Population Hoechst High Intensity Objects (%): 0%
  Population Membrane Permeable-Phenotype (%): 3.66% and 11.27%
  Population Mitotic Cells (%): 64.29% and 56.25%
  Population Normal (%): 100%
  Population Pyknosed Nuclei (%): 10.19% and 8.04%
  Population Tubulin-Different-Phenotype (%): 6.48% and 4.93%
  Total Cell Count: 412 and 199
[3]
  Population Apoptotic (%): 42% and 39.29%
  Population Fragmented Nuclei (%): 1.87% and 0.52%
  Population Healthy Nuclei (%): 88.81% and 84.97%
  Population Hoechst High Intensity Objects (%): 0%
  Population Membrane Permeable-Phenotype (%): 1.89% and 4.27%
  Population Mitochondria Different-Phenotype (%): 0.42% and 6.1%
  Population Mitotic Cells (%): 58% and 60.71%
  Population Normal (%): 100%
  Population Pyknosed Nuclei (%): 9.33% and 14.51%
  Population Tubulin-Different-Phenotype (%): 1.47% and 0.61%
  Total Cell Count: 536 and 193
[4]
  Population Apoptotic (%): 50.75% and 51.72%
  Population Healthy Nuclei (%): 82.77% and 70.62%
  Population Hoechst High Intensity Objects (%): 0%
  Population Membrane Permeable-Phenotype (%): 2.06% and 8.72%
  Population Mitotic Cells (%): 49.25% and 48.28%
  Population Normal (%): 100%
  Population Pyknosed Nuclei (%): 14.26% and 13.74%
  Population Tubulin-Different-Phenotype (%): 4.88% and 2.68%
  Total Cell Count: 470 and 211
[5]
  Population Apoptotic (%): 48.91% and 34.38%
  Population Fragmented Nuclei (%): 3.29% and 3.37%
  Population Healthy Nuclei (%): 86.93% and 86.81%
  Population Hoechst High Intensity Objects (%): 0.11% and 0%
  Population Membrane Permeable-Phenotype (%): 1.34% and 2.47%
  Population Mitochondria Different-Phenotype (%): 0.37% and 3.53%
  Population Mitotic Cells (%): 51.09% and 65.62%
  Population Normal (%): 99.89% and 100%
  Population Pyknosed Nuclei (%): 9.78% and 9.82%
  Population Tubulin-Different-Phenotype (%): 1.1% and 0.71%
  Total Cell Count: 942 and 326
[6]
  Population Apoptotic (%): 57.52% and 51.28%
  Population Healthy Nuclei (%): 81.24% and 71.84%
  Population Hoechst High Intensity Objects (%): 0%
  Population Membrane Permeable-Phenotype (%): 3.41% and 6.53%
  Population Mitochondria Different-Phenotype (%): 0.33% and 7.54%
  Population Mitotic Cells (%): 42.48% and 48.72%
  Population Normal (%): 100%
  Population Pyknosed Nuclei (%): 14.93% and 14.08%
  Population Tubulin-Different-Phenotype (%): 4.88% and 7.04%
  Total Cell Count: 757 and 277
